Laboratory results reported in ChEMBL document CHEMBL4689842, “EUbOPEN Chemogenomics Library wave 1” (2021).
“And” between values parts separate entries of the source, which are not always exact repeats. Equal values may be shown once.

Test system: Fibroblast
Test: Multiplex assay against human fibroblast
Type: toxicity, cell-based
How it was run: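 Cells stained live at seeding with Hoechst33342, BioTracker Green Microtubule Cytoskeleton Dye, MitoTracker Red and Annexin V Alexa Fluor 680 were imaged on a CQ1 microscope at 37°C and 5% CO2 after compound addition. Their classification by CellPathfinder machine-learning gating ran from Hoechst high-intensity objects versus normal cells, to healthy, pyknosed or fragmented nuclei among normal cells, to mitotic or apoptotic among pyknosed cells. Tubulin, mitochondrial-mass and membrane-permeability phenotypes are per cents of healthy-nucleus cells.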

[1] = 12 h, 1 µM, compound concentration 1 uM, replicate 1
[2] = 12 h, 1 µM, compound concentration 1 uM, replicate 2
[3] = 12 h, 10 µM, compound concentration 10 uM, replicate 1
[4] = 12 h, 10 µM, compound concentration 10 uM, replicate 2
[5] = 24 h, 1 µM, compound concentration 1 uM, replicate 1
[6] = 24 h, 1 µM, compound concentration 1 uM, replicate 2
[7] = 24 h, 10 µM, compound concentration 10 uM, replicate 1
[8] = 24 h, 10 µM, compound concentration 10 uM, replicate 2

## C=CCn1c(=O)c2cnc(Nc3ccc(N4CCN(C)CC4)cc3)nc2n1-c1cccc(C(C)(C)O)n1 [ADAVOSERTIB]
[1]
  Population Apoptotic (%): 69%
  Population Fragmented Nuclei (%): 28%
  Population Healthy Nuclei (%): 62%
  Population Hoechst High Intensity Objects (%): 15%
  Population Membrane Permeable-Phenotype (%): 7%
  Population Mitochondria Different-Phenotype (%): 4%
  Population Mitotic Cells (%): 30%
  Population Normal (%): 84%
  Population Pyknosed Nuclei (%): 8%
  Population Tubulin-Different-Phenotype (%): 6%
  Total Cell Count: 178
[2]
  Population Apoptotic (%): 50%
  Population Fragmented Nuclei (%): 48%
  Population Healthy Nuclei (%): 37%
  Population Hoechst High Intensity Objects (%): 35%
  Population Membrane Permeable-Phenotype (%): 9%
  Population Mitochondria Different-Phenotype (%): 19%
  Population Mitotic Cells (%): 50%
  Population Normal (%): 64%
  Population Pyknosed Nuclei (%): 14%
  Population Tubulin-Different-Phenotype (%): 19%
  Total Cell Count: 87
[3]
  Population Apoptotic (%): 44%
  Population Fragmented Nuclei (%): 29%
  Population Healthy Nuclei (%): 46%
  Population Hoechst High Intensity Objects (%): 14%
  Population Membrane Permeable-Phenotype (%): 8%
  Population Mitochondria Different-Phenotype (%): 5%
  Population Mitotic Cells (%): 55%
  Population Normal (%): 85%
  Population Pyknosed Nuclei (%): 24%
  Population Tubulin-Different-Phenotype (%): 23%
  Total Cell Count: 218
[4]
  Population Apoptotic (%): 75%
  Population Fragmented Nuclei (%): 55%
  Population Healthy Nuclei (%): 36%
  Population Hoechst High Intensity Objects (%): 41%
  Population Membrane Permeable-Phenotype (%): 17%
  Population Mitochondria Different-Phenotype (%): 23%
  Population Mitotic Cells (%): 25%
  Population Normal (%): 58%
  Population Pyknosed Nuclei (%): 8%
  Population Tubulin-Different-Phenotype (%): 35%
  Total Cell Count: 81
[5]
  Population Apoptotic (%): 83%
  Population Fragmented Nuclei (%): 27%
  Population Healthy Nuclei (%): 60%
  Population Hoechst High Intensity Objects (%): 18%
  Population Membrane Permeable-Phenotype (%): 6%
  Population Mitochondria Different-Phenotype (%): 9%
  Population Mitotic Cells (%): 16%
  Population Normal (%): 81%
  Population Pyknosed Nuclei (%): 11%
  Population Tubulin-Different-Phenotype (%): 7%
  Total Cell Count: 187
[6]
  Population Apoptotic (%): 25%
  Population Fragmented Nuclei (%): 51%
  Population Healthy Nuclei (%): 41%
  Population Hoechst High Intensity Objects (%): 29%
  Population Membrane Permeable-Phenotype (%): 4%
  Population Mitochondria Different-Phenotype (%): 8%
  Population Mitotic Cells (%): 75%
  Population Normal (%): 70%
  Population Pyknosed Nuclei (%): 6%
  Population Tubulin-Different-Phenotype (%): 12%
  Total Cell Count: 82
[7]
  Population Apoptotic (%): 56%
  Population Fragmented Nuclei (%): 30%
  Population Healthy Nuclei (%): 47%
  Population Hoechst High Intensity Objects (%): 20%
  Population Membrane Permeable-Phenotype (%): 4%
  Population Mitochondria Different-Phenotype (%): 10%
  Population Mitotic Cells (%): 43%
  Population Normal (%): 79%
  Population Pyknosed Nuclei (%): 21%
  Population Tubulin-Different-Phenotype (%): 21%
  Total Cell Count: 241
[8]
  Population Apoptotic (%): 100%
  Population Fragmented Nuclei (%): 61%
  Population Healthy Nuclei (%): 35%
  Population Hoechst High Intensity Objects (%): 29%
  Population Membrane Permeable-Phenotype (%): 9%
  Population Mitochondria Different-Phenotype (%): 9%
  Population Mitotic Cells (%): 0%
  Population Normal (%): 70%
  Population Pyknosed Nuclei (%): 3%
  Population Tubulin-Different-Phenotype (%): 28%
  Total Cell Count: 84

## COc1cc(N2CCC(N3CCN(C)CC3)CC2)ccc1Nc1ncnc(Nc2ccccc2S(=O)(=O)C(C)C)n1 [ASP-3026]
[3]
  Population Apoptotic (%): 72% and 66%
  Population Fragmented Nuclei (%): 30% and 23%
  Population Healthy Nuclei (%): 55% and 60%
  Population Hoechst High Intensity Objects (%): 14% and 18%
  Population Membrane Permeable-Phenotype (%): 11% and 9%
  Population Mitochondria Different-Phenotype (%): 6% and 7%
  Population Mitotic Cells (%): 27% and 33%
  Population Normal (%): 85% and 81%
  Population Pyknosed Nuclei (%): 13% and 16%
  Total Cell Count: 252 and 249
[4]
  Population Apoptotic (%): 80% and 100%
  Population Fragmented Nuclei (%): 66% and 72%
  Population Healthy Nuclei (%): 24% and 21%
  Population Hoechst High Intensity Objects (%): 38% and 53%
  Population Membrane Permeable-Phenotype (%): 8% and 18%
  Population Mitochondria Different-Phenotype (%): 16% and 0%
  Population Mitotic Cells (%): 20% and 0%
  Population Normal (%): 61% and 46%
  Population Pyknosed Nuclei (%): 10% and 5%
  Total Cell Count: 81 and 110
[7]
  Population Apoptotic (%): 79%
  Population Fragmented Nuclei (%): 38% and 22%
  Population Healthy Nuclei (%): 50% and 63%
  Population Hoechst High Intensity Objects (%): 18% and 16%
  Population Membrane Permeable-Phenotype (%): 15% and 7%
  Population Mitochondria Different-Phenotype (%): 1% and 3%
  Population Mitotic Cells (%): 20%
  Population Normal (%): 81% and 83%
  Population Pyknosed Nuclei (%): 11% and 14%
  Total Cell Count: 260 and 264
[8]
  Population Apoptotic (%): 50% and 100%
  Population Fragmented Nuclei (%): 76% and 67%
  Population Healthy Nuclei (%): 18% and 28%
  Population Hoechst High Intensity Objects (%): 45% and 53%
  Population Membrane Permeable-Phenotype (%): 14% and 26%
  Population Normal (%): 54% and 46%
  Population Pyknosed Nuclei (%): 5% and 3%
  Total Cell Count: 70 and 112
